Assays:
[1] = tested on: Tumor Cell line; assay: The compound was evaluated in vitro for the log10 molecular concentration that caused 50 % of 60 human tumor cell line kills; assay type: ADME, cell-based
Outline: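 Human tumor cell lines (leukemia, non-small-cell lung, ovarian, renal) were preincubated 24 h. Platinum complexes were then added as five 10-fold dilutions, 0.01–100 μM, for 48 h, followed by in situ fixation and staining, with solubilized stain read spectrophotometrically. Log LC50 (50% cell kill) was averaged across cell lines within one experiment.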

[2] = tested on: Tumor Cell line; assay: Evaluated in vitro for the log10 molecular concentration that caused 50 % inhibition of tumor growth of 60 human tumor cell lines; assay type: functional, cell-based
Outline: (§1)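 Cells preincubated 24 h, then exposed to the agent at five 10-fold dilutions (0.01–100 μM for the platinum complexes) for 48 h. Cells fixed in situ and stained; solubilized stain read spectrophotometrically. Panel of leukemia, non-small-cell lung, ovarian and renal lines. Log GI50 or TGI taken per cell line in one experiment, then averaged across lines.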

[3] = tested on: Tumor Cell line; assay: Evaluated in vitro for the log10 molecular concentration that caused […] tumor growth of 60 human tumor cell lines.; assay type: functional, cell-based; outline: as §1

Row | Substance | Log LC50 [1] | GI50 [2] | TGI [3]
1 | CARBOPLATIN [listing 1 of 2 here] | > -3.61 |  | 
2 | CARBOPLATIN [listing 2 of 2 here] |  | 107 µM | 214 µM
3 | CISPLATIN [listing 1 of 2 here] | > -3.35 |  | 
4 | CISPLATIN [listing 2 of 2 here] |  | 4.47 µM | 33.9 µM
5 | [Bis(aminomethyl)diethylsilane]tetrachloroplatinum(IV) | > -4.02 |  | 

— ChEMBL document CHEMBL1128557, “Synthesis, antitumor activity, and chemical properties of silaplatin and related platinum (II) and platinum (IV) complexes derived from beta-silyl amines” (J Med Chem, 1995)
